Reference: publication PMC3800034 (Journal of medicinal chemistry, 2013)
“Also recorded” adds a separate entry of the source.

Columns and labels:
neutrophil migration = settings: cited from earlier work
OXE receptor [1] = settings: cited from earlier work
OXE receptor [2] = target: OXE receptor (Homo sapiens, UniProt Q8TDS5); type: cell-based
[3] = test system: response of neutrophils to LTB4; test: LTB4-induced calcium mobilization in human neutrophils; type: cell-based; settings: compound 10 µM, LTB4 10 nM
Method in brief: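 Neutrophils from whole blood of healthy human donors, suspended in phosphate-buffered saline, loaded with indo-1, and moved to a cuvette with CaCl₂ (1.8 mM) and MgCl₂ (1 mM) 5 min before the run. Fluorescence was read at 37 °C in a spectrofluorimeter. After a stable baseline, vehicle or test compound was added, then LTB4 (10 nM) 2 min later. Digitonin followed to give maximal response.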

OXE receptor (Homo sapiens, UniProt Q8TDS5), sequence (Q8TDS5 whole entry): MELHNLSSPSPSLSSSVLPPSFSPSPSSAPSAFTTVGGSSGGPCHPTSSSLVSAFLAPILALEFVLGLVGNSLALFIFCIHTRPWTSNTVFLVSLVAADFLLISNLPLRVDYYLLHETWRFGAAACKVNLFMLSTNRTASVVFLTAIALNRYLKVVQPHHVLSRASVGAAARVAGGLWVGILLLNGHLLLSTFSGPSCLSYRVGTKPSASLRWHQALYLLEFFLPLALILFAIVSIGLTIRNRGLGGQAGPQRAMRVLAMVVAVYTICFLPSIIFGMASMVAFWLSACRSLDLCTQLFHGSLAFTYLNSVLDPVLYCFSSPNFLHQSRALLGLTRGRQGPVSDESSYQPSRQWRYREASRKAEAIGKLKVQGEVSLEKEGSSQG

In the case of `CCCCC/C=C\C[C@H](O)/C=C/C=C\C=C\C(=O)CCCC(=O)O` [5-oxo-12S-HETE 6, 5-oxo-12S-HETE], the “effect on 5-oxo-ETE-induced neutrophil migration” value (neutrophil migration) is given as “inhibited”, the “effect on intracellular Ca++ levels in neutrophils” value (OXE receptor [1]; compound alone) is given as “virtually no effect” and the “block of 5-oxo-ETE-induced Ca++ mobilization” value (OXE receptor [1]; neutrophils) is given as “low µmolar range”.

In the case of `O=C(O)CCCC(=O)n1ccc2ccccc21` [Compound 10, 5-(1H-indol-1-yl)-5-oxopentanoic acid], the “mobilization of intracellular calcium by the compound alone (agonist activity)” value (OXE receptor [2]; compound 30 µM added to neutrophils) is reported as “neither mobilized intracellular calcium” and the “effect on the response to 5-oxo-ETE (antagonist activity)” value (OXE receptor [2]; compound 30 µM, 5-oxo-ETE 10 nM added 2 min later) is reported as “nor altered the response to 5-oxo-ETE; also recorded: does not affect calcium mobilization”.

With `CCCCCCc1cc2ccccc2n1C(=O)CCCC(=O)O` [Compound 26, 5-(2-Hexyl-1H-indol-1-yl)-5-oxo-valeric acid] the “effect on the response of neutrophils to LTB4” value [3] was “virtually no effect”, the “inhibition of the effect of 5-oxo-ETE” value (OXE receptor [2]; compound 1 µM, 5-oxo-ETE 10 nM) was “substantially inhibited” and the “inhibition of the response to 5-oxo-ETE” value (OXE receptor [2]; compound 10 µM, 5-oxo-ETE 10 nM) was “completely inhibiting”.

For `CCCCCCc1cc2ccc(Cl)cc2n1C(=O)CCCC(=O)O` [Compound 39, 5-(6-Chloro-2-hexyl-1H-indol-1-yl)-5-oxo-valeric acid], the IC50 (OXE receptor [2]) was 0.4 ± 0.03 µM and the “increase in potency compared with non-chlorinated compound 26” value (OXE receptor [2]; 5-oxo-ETE-induced calcium mobilization, IC50 ratio) was “about 4 fold”.
